From PubChem
FN deposit inh: fibronectin deposition inhibition. AH1F fibroblasts, Alexa488-fibronectin deposition fluorescence, overnight. inhibition, % at 12.6 µM. hit rate 0.086% among 350,000;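 active means mean inhibition across replicates of 30% or more, regardless of how many single replicates reach that level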
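Measured by – fluorescence 485/525 nm · System – AH1F fibroblast monolayer, labelled fibronectin deposition · Amount – 10000 cells per well · Buffer or medium – serum-reduced DMEM (2% serum) · Doses – single dose, pinned · Also added – fluorescent fibronectin at 24 nM final · Schedule – 1 h cell attachment, overnight exposure to compound and label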
MLL AF4-AF9 inh: inhibitors of human MLL-AF4/AF9 interaction. hit rate 0.47% among 350,000. inhibition, % at 10 µM. AlphaScreen, biotin-AF4 peptide binding to FLAG-AF9. P42568;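 active means every replicate reaching a set inhibition limit, whatever the replicate mean, cut at about 25% in these data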
RAD52 anneal inh: RAD52 (human) annealing inhibition | recombinant RAD52 DNA annealing, FRET fluorescence | hit rate 0.46% among 360,000 | inhibition, % at 18.7 µM;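 active means every replicate showing at least 50% inhibition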
Target sequence (P43351 whole entry, looked up): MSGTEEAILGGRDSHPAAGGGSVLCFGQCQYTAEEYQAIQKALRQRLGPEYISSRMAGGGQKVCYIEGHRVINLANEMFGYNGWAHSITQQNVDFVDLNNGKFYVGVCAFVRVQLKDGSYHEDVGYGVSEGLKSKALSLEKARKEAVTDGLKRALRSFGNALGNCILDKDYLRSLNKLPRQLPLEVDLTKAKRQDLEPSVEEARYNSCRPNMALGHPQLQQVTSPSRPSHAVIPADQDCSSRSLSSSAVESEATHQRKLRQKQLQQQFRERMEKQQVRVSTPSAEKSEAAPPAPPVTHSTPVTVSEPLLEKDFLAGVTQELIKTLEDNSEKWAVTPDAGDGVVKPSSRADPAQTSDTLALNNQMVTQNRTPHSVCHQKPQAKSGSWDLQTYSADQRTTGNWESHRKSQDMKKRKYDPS
N-glyco inh: blocks N-linked glycosylation in D54 reporter cells. reporter increase, % at 12.5 µM. D54 ERlucT glycosylation luciferase reporter, 24 h; percent of 100 nM tunicamycin response. hit rate 0.23% among 360,000;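 active means mean luciferase reporter signal, scaled so untreated is 0 and the glycosylation-blocking control 100, at or above a set limit in every replicate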;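 further: luciferase carries N-glycosylation sites so blocking glycosylation raises the light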
RAD54 branch: blocks human RAD54 Holliday junction branch migration; inhibition, % at 10.4 µM; Q92698; FAM/BHQ fluorescence; hit rate 0.14% among 360,000;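 active means mean normalized replicate activity at least 40 and at least half of replicates scoring 40 or more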;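 further: inhibitors cause a drop in the FAM fluorescence signal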
A number is an active result; 0 = inactive; ? = inconclusive; - = not tested or not shown; + = active, no number; ! = a repeat was not active. This is a sample that favours compounds with a hit; in the whole collection about 0.92% have one here.

SMILES	FN deposit inh	MLL AF4-AF9 inh	RAD52 anneal inh	N-glyco inh	RAD54 branch
Cc1ccc(NC(=O)c2ccc(Cl)cc2[N+](=O)[O-])nc1	0	0	0	31	-
CCN1[C@H](C(=O)Nc2ccccc2)[C@@H](CO)[C@@H]2Cn3c(ccc(-c4ccc(F)cc4)c3=O)[C@@H]21	-	0	0	-	-
CN1CCc2cccc3c2[C@@H]1Cc1ccc(O)c(O)c1-3	0	26	-	0	0
COc1ccccc1/C=C/c1ccc2cccc(O)c2n1	0	27	0	0	0
CCCC#Cc1ccc([C@H]2[C@@H](CO)N3CCCCN(CC4CC4)C[C@H]23)cc1	-	0	53	-	0
C[C@H](CO)N1C[C@H](C)[C@H](CN(C)Cc2ccc(-c3ccccc3)cc2)Oc2ccc(NC(=O)CCCN(C)C)cc2C1=O	53	0	0	-	0
C[n+]1cc2c3c(ccc2c2ccc4cc5c(cc4c21)OCO5)OCO3	52	0	0	-	-
CC(C)Nc1ccc(C(CC(N)=O)NC(=O)c2ccccc2)cc1[N+](=O)[O-] (centres undefined)	0	0	0	0	0
C(=C\c1sc(Nc2ccccc2)n[n+]1-c1ccccc1)/c1ccccc1	0	31	0	0	0
COc1ccc(/C=N/NC(=O)c2sccc2OCc2ccc(F)cc2)cc1OC	-	-	-	38	0
COc1ccc2c3c([nH]c2c1)[C@@H](CO)N(C(C)=O)CC31CN(C(C)=O)C1	-	0	0	-	-
CO[C@H]1CN(C)C(=O)c2cc(NC(=O)c3ccc(Oc4ccccc4)cc3)ccc2OC[C@H](C)NC[C@H]1C	0	0	53	-	0
Oc1ccc(Nc2nc3ccccc3nc2Nc2ccc(O)cc2)cc1	-	-	-	50	0
c1cc(-c2ccc(C3[C@H]4CNC[C@@H]3N4CC3CCOCC3)cc2)ccn1 (some centres undefined)	0	0	0	-	-
CCN(CC)CCNC(=O)c1[nH]c2ccc(OCc3ccccc3)cc2c1C	0	25.3	0	0	-
Cc1noc(C)c1NC(=O)Nc1ccc2c(c1)C(=O)N([C@@H](C)CO)C[C@H](C)[C@@H](CN(C)CC1CCCCC1)O2	0	-	-	-	-
Cc1ccc(Nc2c(-c3ccccn3)nc3cc(C)ccn23)cc1	0	37.0	0	0	0
O=C(C[C@H]1C=C[C@H](NC(=O)Nc2cccc(F)c2)[C@H](CO)O1)NCC1CCCCC1	0	0	0	-	0
Cc1noc(C)c1NC(=O)N[C@H]1CC[C@@H](CC(=O)Nc2ccc(-c3ccccc3)cc2)O[C@H]1CO	0	0	0	-	0
CCOc1ccc(NC(=O)c2ccc(CNc3c(NC4CCCCC4)c(=O)c3=O)cc2)cc1	33	0	0	0	0
CCN(CC)CC(=O)N1c2ccccc2Sc2ccccc21	0	0	0	0	0
C[C@@H]1CN([C@@H](C)CO)C(=O)Cc2cc(NC(=O)Nc3ccc4c(c3)OCO4)ccc2O[C@H]1CN(C)S(C)(=O)=O	-	0	0	-	-
C[C@H]1CN([C@@H](C)CO)C(=O)Cc2cc(NS(=O)(=O)c3ccccc3)ccc2O[C@@H]1CN(C)C(=O)Nc1ccc(F)cc1	0	0	0	-	0
CC1=C(n2ccnc2)CCC1=O	0	-	-	86	0
COc1ccccc1S(=O)(=O)N[C@H]1CC[C@H](CC(=O)NCc2cc(F)cc(F)c2)O[C@@H]1CO	-	0	0	-	-
SMILES	FN deposit inh	MLL AF4-AF9 inh	RAD52 anneal inh	N-glyco inh	RAD54 branch
COCCn1c(SCC(=O)N2CCCC2)nnc1-c1ccco1	0	28.4	0	0	0
CCN(CC)Cc1c(C(=O)N/N=C(\C)c2ccncc2)nnn1-c1nonc1N	0	43.0	0	0	-
CC(=O)N1[C@@H]2CN(CC(F)(F)F)C[C@H]1C2c1ccc(Br)cc1 (some centres undefined)	0	-	-	-	-
C[C@@H]1CN([C@H](C)CO)C(=O)c2cc(NC(=O)CCC(F)(F)F)ccc2O[C@@H]1CN(C)C(=O)Nc1ccc(F)cc1	-	0	0	-	0
C[C@H]1CN([C@@H](C)CO)C(=O)Cc2cc(NC(=O)Nc3ccccc3)ccc2O[C@H]1CN(C)Cc1ccc(C(=O)O)cc1	-	0	0	-	0
Cc1csc(N=Nc2ccc(N(C)C)cc2)[n+]1[O-]	0	52	0	0	-
COc1ccc2c(c1)C(=O)N1[C@H]3c4cc(OC)ccc4OC[C@@H]3[C@H](c3ccccc3)[C@]1(C)C(=O)N2	0	0	0	62	0
Cc1noc(C)c1S(=O)(=O)N(C)C[C@@H]1OCCCC[C@H](C)Oc2ccc(NS(C)(=O)=O)cc2C(=O)N([C@H](C)CO)C[C@H]1C	-	0	0	-	-
CCOc1ccc(Br)cc1C1=NN(C(C)=O)C(c2ccc([N+](=O)[O-])s2)O1 (centres undefined)	0	0	0	36	0
CC(C)C[C@H]1CNC(=O)C(=O)N1C[C@@H]1CCCN1C[C@H](CC(C)C)N1C[C@H](Cc2ccc(O)cc2)N(CCc2ccccc2)C(=O)C1=O	+	0	0	-	-
O=C(N1CCOCC1)C1(S(=O)(=O)c2ccccc2)CC=CC1	0	0	0	0	0
C[C@@H]1CN(C)C(=O)c2cc(N(C)C)ccc2O[C@@H]1CN(C)C	0	-	-	-	-
CCN(CC(=O)Nc1ccc(NC(C)=O)cc1)C(=O)/C=C/c1cn(-c2ccccc2)nc1-c1cccs1	0	0	0	0	0
COC(=O)c1cc(C(=O)c2c(C)cc3ccccn23)cc([N+](=O)[O-])c1	0	0	0	?	0
CC1CCN(c2nc(/C=C/c3ccccc3)nc3ccccc23)CC1	0	32	0	0	-
Cn1c(=O)[nH]c(=O)c2c1nc(N(CCO)Cc1ccccc1)n2CCCc1ccccc1	0	0	0	41	0
O=C(NC1CCC1)[C@@H]1[C@@H](CO)[C@@H]2Cn3c(ccc(-c4ccncc4)c3=O)[C@@H]2N1CC1CC1	-	0	0	-	0
COc1ccc2c3c(n(C)c2c1)[C@H](CO)N(C(=O)Nc1ccc(F)cc1)CC31CCN(Cc2ccccc2F)CC1	-	0	55	-	-
CCOC(=O)c1ccc(NC(=O)c2c(NC(=O)CCC(=O)O)sc3c2CCCCC3)cc1	-	0	0	0	-
CC(=O)Nc1cc(-c2cccc(C(=O)NCCN(C)C)c2)cn2c(-c3ccc(F)c(Cl)c3)cnc12	0	0	0	0	0
O=C(C[C@@H]1CC[C@H]2[C@@H](COC[C@@H](O)CN2C(=O)Nc2ccc(Cl)c(Cl)c2)O1)NCc1ccccc1	0	0	0	-	0
CN(C)c1ccc(C=c2c3cc([N+](=O)[O-])ccc3n3c2cc(-c2ccccc2)[n+]3C)cc1	0	55	100	0	-
COc1ccc(-c2oc3ncnc(NCCCN4CCOCC4)c3c2-c2ccc(OC)cc2)cc1	+	-	-	0	0
CC1CN(C(=O)c2cc3c(=O)n4ccccc4nc3n2C)CC(C)O1 (centres undefined)	36	0	0	0	0
CN(C)c1ccc2c(c1)[C@@H]1C[C@H](CC(=O)N3CCCCC3)O[C@H](CO)[C@@H]1O2	0	0	0	-	-
SMILES	FN deposit inh	MLL AF4-AF9 inh	RAD52 anneal inh	N-glyco inh	RAD54 branch
Cc1noc(C)c1NC(=O)N(C)C[C@@H]1Oc2cc(C#CCC3CCCC3)ccc2S(=O)(=O)N([C@@H](C)CO)C[C@@H]1C	0	29	0	-	0
CCCC#Cc1ccc2c(c1)O[C@@H](CN(C)C(=O)Nc1ccccc1F)[C@@H](C)CN([C@@H](C)CO)S2(=O)=O	0	0	0	-	0
COc1ccc(CNCCC(c2ccccc2)c2ccc3c(c2)OCO3)cc1 (centres undefined)	-	25	0	0	0
CC=Cc1ccc2n(c1=O)C[C@H]1[C@H](CO)[C@@H](C(=O)NCC(F)(F)F)[C@@H]2N1C(C)=O (mixture of isomers)	-	0	0	-	0
CC1Cc2ccccc2N1S(=O)(=O)c1cccc(C(=O)NCCCO)c1 (centres undefined)	-	-	-	0	-
Cc1ccnc(Nc2nc(-c3ccc(O)c(O)c3)cs2)c1	0	40.9	0	0	0
